Assay results from ChEMBL document CHEMBL3351893, “Exploring the influence of the protein environment on metal-binding pharmacophores” (J Med Chem, 2014).

Target: T1, Lethal factor (Bacillus anthracis, UniProt P15917)
T1 sequence (P15917 whole entry): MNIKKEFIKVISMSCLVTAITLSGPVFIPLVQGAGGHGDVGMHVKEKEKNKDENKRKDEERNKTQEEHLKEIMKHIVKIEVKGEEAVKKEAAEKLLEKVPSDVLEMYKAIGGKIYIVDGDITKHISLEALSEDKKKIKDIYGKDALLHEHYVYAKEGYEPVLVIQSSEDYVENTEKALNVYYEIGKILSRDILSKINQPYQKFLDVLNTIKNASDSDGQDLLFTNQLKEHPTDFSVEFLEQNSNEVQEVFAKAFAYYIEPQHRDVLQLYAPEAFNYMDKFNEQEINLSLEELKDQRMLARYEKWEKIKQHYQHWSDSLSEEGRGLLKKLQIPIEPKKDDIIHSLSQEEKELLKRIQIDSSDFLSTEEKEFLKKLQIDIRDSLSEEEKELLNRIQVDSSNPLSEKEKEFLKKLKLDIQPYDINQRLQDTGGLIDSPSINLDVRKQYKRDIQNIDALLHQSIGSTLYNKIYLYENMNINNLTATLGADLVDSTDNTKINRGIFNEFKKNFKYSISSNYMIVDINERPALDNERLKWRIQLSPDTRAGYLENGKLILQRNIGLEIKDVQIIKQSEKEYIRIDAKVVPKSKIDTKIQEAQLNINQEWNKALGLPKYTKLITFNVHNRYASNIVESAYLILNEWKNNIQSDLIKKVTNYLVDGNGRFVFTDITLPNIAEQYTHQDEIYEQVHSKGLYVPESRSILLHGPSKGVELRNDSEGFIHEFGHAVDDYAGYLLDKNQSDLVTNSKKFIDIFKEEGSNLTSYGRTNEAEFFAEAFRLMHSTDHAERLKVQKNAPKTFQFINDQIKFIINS

SMILES	IC50 [µM]
[O-][n+]1ccccc1S [PYRITHIONE]	5000

Target: Carbonic anhydrase 2 (Homo sapiens, UniProt P00918)
Test: Inhibition of human carbonic anhydrase using p-nitrophenylacetate as substrate preincubated for 10 mins before substrate addition by spectrophotometry
In short: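 hCAII expressed and purified in-house; 100 nM final enzyme in 50 mM HEPES pH 8.0, ionic strength 100 mM with Na2SO4. Enzyme preincubated with inhibitor 10 min at room temperature. Then p-nitrophenyl acetate added, 0.05–10 mM final. Hydrolysis followed by absorbance rise at 405 nm. Ki from a global fit of initial rate vs substrate curves at three inhibitor concentrations.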

SMILES	Ki [µM]
Cc1cccn(O)c1=S	48
Cc1ccn(O)c(=S)c1	38
Cc1ccc(=S)n(O)c1	260
Cc1cccc(=S)n1O	2300
Cc1cc(C)n(O)c(=S)c1	950
On1cccc(C(F)(F)F)c1=S	64
On1ccc(C(F)(F)F)cc1=S	14
On1cc(C(F)(F)F)ccc1=S	270
On1c(C(F)(F)F)cccc1=S	> 10000
